From PubChem BioAssay
The list is not random: actives were taken first. Their share in the collection is about 2%.
TCR-CD3 inh: inhibitors of human TCR-CD3 interaction, primary screen, biochemical, fluorescence, TAMRA-labeled TCR probe | T-cell receptor (TCR) | inhibition, % at 9.4 µM | hit rate 0.37% among 360,000 | AID 651800, 2012; in the data active = inhibition above about 19%;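 note: recombinant mutant TCR 2C K166C tagged with TAMRA read by polarization; 0% = receptor in buffer alone and 100% = receptor with positive control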
HTRA1 inhibitor: HTRA1 serine protease inhibitors, primary screen, biochemical, fluorescence polarization, HTS; Q92743; recombinant HTRA1, FP-rhodamine activity-based probe; inhibition, % at 5.96 µM; hit rate 0.5% among 340,000; in the data active = inhibition above about 36%;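 note: 0% = enzyme with DMSO and 100% = wells lacking enzyme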
SIAE primary: human SIAE inhibitors, primary screen, biochemical, fluorescence polarization, FP-Rh probe, 1536-well HTS; Sialate O-acetylesterase (Homo sapiens), Q9HAT2; inhibition, % at 9.66 µM; SIAE FP-Rh probe binding; hit rate 0.69% among 370,000;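 active = inhibition above a cutoff: mean of compounds within the control limits plus 3 SD of those, cut at about 17% in these data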;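 note: 0% = plate median of compound wells and 100% = probe without SIAE protein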
PAD4 inh: human PAD4 inhibitors, primary screen, biochemical, fluorescence polarization, 1536-well format; Protein-arginine deiminase type-4 (Homo sapiens), Q9UM07; hit rate 0.41% among 330,000; inhibition, % at 6.36 µM; AID 485272, 2010; recombinant PAD4, RCA probe fluorescence polarization;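 active = percent inhibition above a cutoff equal to the mean of all tested compounds plus 3 SD, cut at about 15% in these data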;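 note: 0% = PAD4 with RCA probe and DMSO and 100% = probe without PAD4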
ABHD4 inh: ABHD4 inhibitors, primary screen, biochemical, fluorescence polarization, mouse; inhibition, % at 8.92 µM; hit rate 0.54% among 370,000; purified mABHD4, FP-Rh probe fluorescence polarization;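 active = inhibition exceeding the mean over every tested compound plus 3 SD, cut at about 30% in these data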;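 note: 0% = plate median of compound wells and 100% = S159A mutant with DMSO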
Target sequence (Q8VD66 whole entry, looked up): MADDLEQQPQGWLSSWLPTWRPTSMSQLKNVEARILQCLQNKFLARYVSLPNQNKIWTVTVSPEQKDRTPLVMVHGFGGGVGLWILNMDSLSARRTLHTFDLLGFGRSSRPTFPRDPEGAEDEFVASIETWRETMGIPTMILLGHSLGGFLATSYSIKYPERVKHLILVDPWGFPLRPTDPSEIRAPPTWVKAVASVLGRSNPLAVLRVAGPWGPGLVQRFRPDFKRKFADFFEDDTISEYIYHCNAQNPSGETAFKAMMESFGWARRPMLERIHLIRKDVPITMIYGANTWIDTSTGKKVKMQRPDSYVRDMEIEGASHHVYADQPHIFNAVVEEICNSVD
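Test system: mABHD4 protein; Read-out basis: % inhibition; Incubation: 45 min + 60 min at 25 °C; Repeats: single replicate; Technique: fluorescence polarization with parallel and perpendicular emission, 525/598 nm; Compound: 8.92 µM, single dose; Benchmarks: full inhibition S159A mutant plus DMSO, zero as sample-well median.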
TDP2 absorb: human TDP2 enzyme inhibitors, primary screen, biochemical, epi absorbance, recombinant enzyme. Tyrosyl-DNA phosphodiesterase 2 (Homo sapiens), O95551. T5PNP hydrolysis, p-nitrophenol absorbance 415 nm. inhibition, % at 12.8 µM. hit rate 0.34% among 370,000;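 active = inhibition above the mean of all tested compounds plus 3 SD, set per campaign, cut at about 25% in these data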;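 note: 0% = DMSO with enzyme and 100% = buffer with substrate but no TDP2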
Target sequence (O95551 whole entry, looked up): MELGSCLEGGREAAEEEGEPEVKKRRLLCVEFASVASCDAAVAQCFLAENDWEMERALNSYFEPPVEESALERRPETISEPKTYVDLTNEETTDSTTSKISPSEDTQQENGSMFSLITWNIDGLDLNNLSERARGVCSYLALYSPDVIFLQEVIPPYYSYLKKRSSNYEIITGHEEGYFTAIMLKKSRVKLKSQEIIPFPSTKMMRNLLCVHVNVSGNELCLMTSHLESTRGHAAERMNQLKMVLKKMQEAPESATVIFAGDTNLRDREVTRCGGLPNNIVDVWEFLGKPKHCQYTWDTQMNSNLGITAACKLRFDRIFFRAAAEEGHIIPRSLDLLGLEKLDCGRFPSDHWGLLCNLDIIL
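Test system: Human TDP2 enzyme | Reagent: 5 mM T5PNP | Compound dosing: 12.8 µM single point, 1% DMSO | Incubation: Enzyme reaction with compound for 2 h at 37 °C | Technique: p-Nitrophenol epi absorbance | Read-out: % inhibition relative to enzyme-containing and enzyme-free wells | Benchmarks: High control without enzyme, low control DMSO plus TDP2 | Replicates: Singlicate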
PAD4 confirm: human PAD4 inhibitors, confirmation, biochemical, fluorescence polarization. shares compounds with PAD4 inh. inhibition, % at 6.36 µM. hit rate 28% among 1,200. recombinant PAD4, RCA probe fluorescence polarization;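 active = mean inhibition across replicates above the hit cutoff set by the earlier primary screen, cut at about 15% in these data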;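 note: inhibitors block active-site labeling by the probe so polarization falls; 0% = PAD4 with probe and DMSO and 100% = probe without PAD4 enzyme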
* marks the source's active call; other numbers are inactive results; x = not tested or not shown.

SMILES | TCR-CD3 inh | HTRA1 inhibitor | SIAE primary | PAD4 inh | ABHD4 inh | TDP2 absorb | PAD4 confirm
COc1ccc(CCC(=O)Nc2sccc2C#N)cc1 | -2 | x | -6 | -20 | -7 | -13 | x
O=C(NC(=S)Nc1ccccc1N1CCCCC1)c1ccco1 | -3 | -22 | -5 | 4 | -8 | -17 | x
CCN(Cc1ccccc1)C(=O)COC(=O)Cn1cnc2ccccc21 | 0 | 3 | 5 | -1 | 1 | -2 | x
O=C1C(Cl)=C(N2CCC(C(=O)O)CC2)C(=O)c2ccccc21 | x | 7 | x | 20* | x | x | 15*
Clc1ccc(C[n+]2csc3ccccc32)cc1 | -1 | 4 | -2 | 19* | 6 | 13 | 34*
COCCn1c(C)c(C)c(S(=O)(=O)c2ccccc2)c1N | 16 | 13 | 2 | 28* | 2 | -5 | -3
CC(OC(=O)c1nc(Cl)ccc1Cl)C(=O)NC1CCCCC1C (centres undefined) | -1 | 2 | 5 | 25* | -3 | 1 | 4
Fc1ccc(C[n+]2csc3ccccc32)cc1 | 0 | 6 | 3 | 21* | -9 | 8 | 34*
CCn1c(CSc2nnc(-c3ccoc3C)n2C)nc2cc(S(=O)(=O)N(C)C)ccc21 | 4 | -1 | 1 | 32* | -10 | 4 | 15
CCn1cc(C(=O)NCCC(=O)NC(C)C)c(=O)c2cc3c(cc21)OCO3 | -6 | 0 | -2 | -1 | 8 | 0 | x
CCN(C(=O)COC(=O)c1cc(-c2cccc3ccccc23)nc2ccccc12)C1CCS(=O)(=O)C1 (centres undefined) | 12 | -31 | -24 | 24* | -10 | 3 | 12
COc1ccc(-c2cc(=O)c3c(O)cc(O)cc3o2)cc1 | -1 | -9 | -20 | -3 | -1 | 3 | x
COC(=O)c1ccccc1NC(=O)CSc1nc(O)c(-c2ccccc2)c(=O)[nH]1 | -2 | 3 | -5 | 17* | 3 | 10 | 17*
CCOC(=O)c1ccc(NC(=O)CSC2=NC(=O)C(CC)C(=O)N2)cc1 (centres undefined) | 11 | -3 | -4 | 21* | -4 | 8 | 20*
O=C(O)CCCc1nc(-c2ccc(Cl)cc2)no1 | -1 | 0 | 0 | 0 | 3 | -9 | x
CCn1c(N)nc2c1c(=O)n(C)c(=O)n2C | -1 | 2 | 9 | -1 | 7 | 6 | x
CCOC(=O)C1=C(C)N=c2s/c(=C\c3ccc(OCC(=O)O)c(OC)c3)c(=O)n2C1c1ccc(OC)cc1 (centres undefined) | -2 | -20 | -15 | 15* | -35 | 18 | 3
CCC(=O)N(Cc1cc(=O)[nH]c2ccccc12)c1ccc(C)cc1 | -4 | 3 | 3 | 15* | -4 | -22 | 0
C#CCOCCOCCOCCNc1nc(N2CCN(C(=O)[C@H](CCCCN)n3cc([C@@H](N)C(C)CC)nn3)CC2)nc(N2CCN(C(=O)[C@H](Cc3cc4ccccc4[nH]3)n3cc([C@@H](N)CC(C)C)nn3)CC2)n1 (some centres undefined) | x | 4 | x | 16* | x | x | 4
COC(=O)CCCC1=CC2=CC(=O)C(C)(OC(=O)c3cnc4ccccc4n3)C(=O)C2=CO1 (centres undefined) | x | x | x | 32* | x | x | x
Cn1cnc(S(=O)(=O)Nc2ccccc2N2CCOCC2)c1 | 10 | x | 3 | -4 | 3 | -3 | x
Fc1ccccc1/C=C1\CCCC2=C1NC(=S)NC2c1ccccc1F (centres undefined) | 4 | -34 | 4 | -3 | -9 | 7 | x
CC(=O)Nc1ccc(S(=O)(=O)Nc2cccc(C(=O)Nc3ccccc3C(=O)O)c2)cc1 | 5 | -4 | -17 | 18* | -16 | 1 | 3
COc1ccccc1NC1=C(Cl)C(=O)N(c2ccccc2)C1=O | 3 | -4 | 3 | -4 | 2 | -15 | x
CC(=O)Nc1nc2ncccn2c1-c1ccccc1 | x | x | 0 | x | 0 | -11 | x
SMILES | TCR-CD3 inh | HTRA1 inhibitor | SIAE primary | PAD4 inh | ABHD4 inh | TDP2 absorb | PAD4 confirm
Cc1c(C(=O)NCc2ccccc2C(F)(F)F)sc(=O)n1Cc1ccc2c(c1)OCO2 | 8 | x | -14 | x | -3 | -7 | x
CC(C)(C)c1ccc(OCCCNC2CCCC2)cc1 | 2 | 0 | -2 | -3 | 10 | -12 | x
CCOC(=O)c1c(N2C(=O)CC(Sc3ccccc3C(=O)O)C2=O)sc(C)c1C (centres undefined) | -3 | -9 | 1 | 17* | 16 | -8 | 15
CN(C)c1ccc(NC(=O)Oc2ccccc2)cc1 | 3 | 8 | 3 | 17* | 23 | 10 | -2
Cc1cc(C)c(NC(=O)COC(=O)C2CCCCC2)c(C)c1 | 4 | -3 | 10 | 0 | 0 | 1 | x
Cc1ccc(N2CC(C(=O)NCCS(=O)(=O)N3CCN(c4ccc(F)cc4)CC3)CC2=O)cc1 (centres undefined) | -6 | 2 | -4 | 2 | 6 | -10 | x
CC1(C)CC(=O)N(CC(=O)N2CCN(Cc3ccccc3)CC2)c2ccccc2S1(=O)=O | x | x | 7 | x | 2 | 1 | x
COc1ccc(CCNC(=O)CCNC(=O)c2ccc(Cl)cc2)cc1OC | 3 | 6 | -3 | -5 | 3 | 4 | x
COc1ccc(Cl)cc1Nc1nc(C)nc2c1oc1ccccc12 | -1 | -2 | 3 | 15* | -7 | -11 | -15
Nc1nc2ccc(Cl)cc2o1 | 1 | 4 | -5 | x | 2 | -8 | x
Cc1ccccc1Cn1cc(NC(=O)CCCn2nc([N+](=O)[O-])cc2C)cn1 | -8 | 2 | 5 | 3 | 11 | -1 | x
C/C(=N\Nc1ccc(Cl)c(C(=O)O)c1)c1ccc2c(c1)OCO2 | -4 | 4 | 10 | -1 | 11 | 12 | x
COc1ccccc1C1CC(c2cccs2)=Nc2ccccc2S1 (centres undefined) | 0 | -14 | 11 | 23* | 3 | 11 | 2
CC(C)(C)NC(=O)Cn1nnc(-c2ccc(Cl)cc2)n1 | -4 | -1 | -1 | 0 | -10 | 11 | x
Cc1ccc2c(c1C)NC(C(=O)O)C1CC=CC21 (centres undefined) | x | 51* | x | 2 | x | x | x
Cc1ccc2c(c1)sc(C)[n+]2CCCS(=O)(=O)[O-] | 9 | 0 | -12 | 18* | -5 | -14 | 11
O=C(O)Cn1ccc2cc(S(=O)(=O)N3CCCCCC3)ccc21 | 5 | -1 | -14 | 0 | 10 | -2 | x
